Results: ChEMBL document CHEMBL5576116, “Structural modification of the propyl linker of cjoc42 in combination with sulfonate ester and triazole replacements for enhanced gankyrin binding and anti-proliferative activity” (Bioorg Med Chem, 2024)
Active and inactive are the calls of the source. The rule behind the calls is not given here.

What was measured:
HuH-6 [1] = assay: Antiproliferative activity against human HuH-6 cells incubated for 72 hrs by MTT assay; type: functional, cell-based; conditions: HuH-6, 72 h
How it was run: (§1)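 Cells kept in DMEM with 10% FBS and 1% penicillin/streptomycin, seeded at 2.5 x 10^4 cells/well and left 24 h before drug. Exposed to increasing compound concentrations for 72 h at 37 °C, 5% CO2. MTT dye (5.4 mg/mL) added for 3 h at 37 °C, formazan dissolved in DMSO, A570 read. 6–8 replicates per treatment; IC50 from dose–response curves.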

[2] = Cytotoxicity against HEK293 cells; type: toxicity, cell-based; conditions: human; how it was run: as §1
Huh-7 = assay: Antiproliferative activity against human HuH-7 cells incubated for 72 hrs by MTT assay; type: functional, cell-based; conditions: Huh-7, 72 h; how it was run: as §1
Hep 3B2 = assay: Antiproliferative activity against human Hep3B cells incubated for 72 hrs by MTT assay; type: functional, cell-based
HepG2 = assay: Antiproliferative activity against human HepG2 cells incubated for 72 hrs by MTT assay; type: functional, cell-based; conditions: HepG2, 72 h
[3] = biological target: T1, 26S proteasome non-ATPase regulatory subunit 10 (Homo sapiens) (UniProt O75832); assay: Binding affinity to gankyrin in human HuH-6 cells assessed as thermal stability incubated for 5 hrs by CETSA; type: cell-based
T1 sequence (whole entry): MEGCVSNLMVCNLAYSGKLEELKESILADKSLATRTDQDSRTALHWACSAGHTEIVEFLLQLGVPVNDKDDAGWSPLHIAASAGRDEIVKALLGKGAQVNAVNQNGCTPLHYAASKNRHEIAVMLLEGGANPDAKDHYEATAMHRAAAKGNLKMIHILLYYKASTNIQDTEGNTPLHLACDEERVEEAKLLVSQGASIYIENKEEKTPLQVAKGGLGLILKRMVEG
How it was run: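 HuH6 cells treated for 5 h with compound or vehicle, 0.25% DMSO final. Harvested cells split into six aliquots heated at 50, 53, 56, 59, 62 or 65 °C. Lysed in RIPA with protease/phosphatase inhibitors, 60 min on ice. 15 μg protein run on reducing SDS-PAGE, blotted to PVDF, probed for gankyrin with β-actin reference, ECL detection. Melt curve mean ± SD, n = 3.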

HuH-6 [4] = assay: Upregulation of Rb protein level in human HuH-6 cells at 0.82 to 3.3 uM incubated for 48 hrs by Western blotting analysis; type: functional, cell-based; conditions: dose 0.82-3.3 µM
How it was run: (§2)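 HuH6 cells in 10 cm dishes exposed to varying compound concentrations or vehicle (0.25% DMSO final) for 48 h. Harvested in cold PBS, lysed in RIPA plus protease/phosphatase inhibitors for 60 min on ice. 15 μg protein on reducing SDS-PAGE, transferred to PVDF, immunoblotted for p53, Rb and gankyrin with cyclophilin as reference; ECL detection. Run in duplicate.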

HuH-6 [5] = assay: Upregulation of p53 protein level in human HuH-6 cells at 0.82 to 3.3 uM incubated for 48 hrs by Western blotting analysis; type: functional, cell-based; conditions: dose 0.82-3.3 µM; how it was run: as §2
HuH-6 [6] = assay: Effect on gankyrin protein level in human HuH-6 cells at 0.82 to 3.3 uM incubated for 48 hrs by Western blotting analysis; type: functional, cell-based; conditions: dose 0.82-3.3 µM; how it was run: as §2
HuH-6 [7] = assay: Induction of cell cycle arrest in human HuH-6 cells assessed as accumulation of cells at […] phase at 3.3 uM incubated for 72 hrs PI/RNAase staining based flow cytometry analysis; type: functional
How it was run: (§3)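 HuH6 cells treated 72 h with compound or vehicle (0.25% DMSO final), harvested in cold PBS, normalized, fixed in 70% ethanol at −20 °C overnight. Pellet stained with PI/RNase for 30 min at 37 °C, then analyzed by flow and imaging cytometry. Mean ± SD, n = 3; one-way ANOVA, P < 0.05 significant.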

HuH-6 [8] = assay: Induction of cell cycle arrest in human HuH-6 cells assessed as decrease in S phase cells at 3.3 uM incubated for 72 hrs PI/RNAase staining based flow cytometry analysis; type: functional; how it was run: as §3

SMILES | IC50 (HuH-6 [1]) | also measured
Cc1ccc(C(=O)NCCCNC(=O)c2ccc(C)cc2)cc1 | > 50 µM | –
COC(=O)c1ccc(CNC(=O)NS(=O)(=O)c2ccc(C)cc2)cc1 | > 50 µM | –
COC(=O)c1ccc(NC(=O)Nc2ccc(C)cc2)cc1 | 38.8 µM | –
Cc1ccc(NC(=O)CCCC(=O)Nc2ccc(C)cc2)cc1 | > 50 µM | –
COC(=O)c1ccc(C(=O)NCCCCNC(=O)c2ccc(-c3ccccc3)cc2)cc1 | > 50 µM | –
COc1ccc(CNC(=O)Nc2ccc(C)cc2)cc1 | > 50 µM | –
COC(=O)c1ccc(C(=O)NCCCCNC(=O)c2ccc(C)cc2)cc1 | > 50 µM | –
COC(=O)c1ccc(-n2cc(CCCCNC(=O)c3ccc(C)cc3)nn2)cc1 | 19.5 µM | –
COC(=O)c1ccc(-n2cc(CCOS(=O)(=O)c3ccc(C)cc3)nn2)cc1 | > 50 µM | –
COC(=O)c1ccc(-n2cc(CCNC(=O)c3ccc(C)cc3)nn2)cc1 | > 50 µM | –
COC(=O)c1ccc(NC(=O)CCCCC(=O)Nc2ccc(C(=O)OC)cc2)cc1 | > 50 µM | –
COC(=O)c1ccc(NC(=O)NS(=O)(=O)c2ccc(C)cc2)cc1 | > 50 µM | –
COC(=O)c1ccc(C(=O)NCCNC(=O)c2ccc(C)cc2)cc1 | 31 µM | –
COC(=O)c1ccc(C(=O)NCCNC(=O)c2ccc(C(=O)OC)cc2)cc1 | > 50 µM | –
Cc1ccc(CNC(=O)Nc2ccc(C)cc2)cc1 | > 50 µM | –
COC(=O)c1ccc(C(=O)NCCCNC(=O)c2ccc(-c3ccccc3)cc2)cc1 | > 50 µM | –
COC(=O)c1ccc(-n2cc(CCCCOS(=O)(=O)c3ccc(C)cc3)nn2)cc1 | > 50 µM | –
Cc1ccc(C(=O)NCCCNC(=O)c2ccc(-c3ccccc3)cc2)cc1 | 20.3 µM | –
O=C(NCCCNC(=O)c1ccc(C(F)(F)F)cc1)c1ccc(-c2ccccc2)cc1 | > 50 µM | –
Cc1ccc(NC(=O)Nc2ccc(C)cc2)cc1 | > 50 µM | –
Cc1ccc(C(=O)NCCNC(=O)c2ccc(C)cc2)cc1 | 30.2 µM | –

SMILES | IC50 (HuH-6 [1]) | also measured
COc1ccc(C(=O)NCCCNC(=O)c2ccc(-c3ccccc3)cc2)cc1 | 2.4 µM | IC50 [2]: 3.3 µM
COC(=O)c1ccc(C(=O)NCCCNC(=O)c2ccc(C(=O)OC)cc2)cc1 | 19.8 µM | IC50 [2]: > 50 µM
Cc1ccc(NC(=O)CCC(=O)Nc2ccc(C)cc2)cc1 | > 50 µM | –
Cc1ccc(NC(=O)CCCCC(=O)Nc2ccc(C)cc2)cc1 | > 50 µM | –
COC(=O)c1ccc(NC(=O)CCCCC(=O)Nc2ccc(C)cc2)cc1 | > 50 µM | –
COc1ccc(CNC(=O)NS(=O)(=O)c2ccc(C)cc2)cc1 | > 50 µM | –
COC(=O)c1ccc(C(=O)NCCCCNC(=O)c2ccc(C(=O)OC)cc2)cc1 | > 50 µM | –
Cc1ccc(NC(=O)CC(=O)Nc2ccc(C)cc2)cc1 | > 50 µM | –
O=C(NCCCCNC(=O)c1ccc(C(F)(F)F)cc1)c1ccc(-c2ccccc2)cc1 | > 50 µM | –
COC(=O)c1ccc(-n2cc(CNC(=O)c3ccc(C)cc3)nn2)cc1 | > 50 µM | –
COC(=O)c1ccc(CNC(=O)Nc2ccc(C)cc2)cc1 | > 50 µM | –
COC(=O)c1ccc(C(=O)NCCCNC(=O)c2ccc(C)cc2)cc1 | > 50 µM | –
COC(=O)c1ccc(NC(=O)CCC(=O)Nc2ccc(-c3ccccc3)cc2)cc1 | > 50 µM | –
Cc1ccc(NC(=O)NS(=O)(=O)c2ccc(C)cc2)cc1 | > 50 µM | –
Cc1ccc(CNC(=O)NS(=O)(=O)c2ccc(C)cc2)cc1 | > 50 µM | –
Cc1ccc(C(=O)NCCCCNC(=O)c2ccc(-c3ccccc3)cc2)cc1 | > 50 µM | –
COC(=O)c1ccc(NC(=O)CC(=O)Nc2ccc(C(=O)OC)cc2)cc1 | > 50 µM | –
COC(=O)c1ccc(NC(=O)CCC(=O)Nc2ccc(C(=O)OC)cc2)cc1 | 3.3 µM | IC50 [2]: > 50 µM; IC50 (Huh-7): > 50 µM; IC50 (Hep 3B2): > 50 µM; IC50 (HepG2): 24 µM; Activity [3]: Active; Activity (HuH-6 [4]): Active; Activity (HuH-6 [5]): Active; Activity (HuH-6 [6]): inactive; Activity (HuH-6 [7]): Active; Activity (HuH-6 [8]): Active
Cc1ccc(C(=O)NCCCCNC(=O)c2ccc(C)cc2)cc1 | > 50 µM | –
COC(=O)c1ccc(-n2cc(CCCOS(=O)(=O)c3ccc(C)cc3)nn2)cc1 | > 50 µM | –
COC(=O)c1ccc(NC(=O)CCCC(=O)Nc2ccc(C(=O)OC)cc2)cc1 | 14.1 µM | –
